Measured values published in ChEMBL document CHEMBL4732078 (Eur J Med Chem, 2021).
Active and inactive are the calls of the source. The rule behind the calls is not given here.

How the values were obtained:
SJRH30 = test: Antiproliferative activity against human Rh30 cells assessed as reduction in cell viability after 72 hrs by sulforhodamine B assay; assay type: functional, cell-based; conditions: SJRH30, 72 h
In short: (§1)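 SRB assay. Exponentially growing cells seeded at 3000–5000/well, compounds added serially diluted after 24 h, cultured 72 h. Cells fixed with 10% TCA, stained with SRB, dye dissolved in 10 mM Tris-HCl, absorbance read at 560 nm. Inhibition = (ODcontrol − ODtreated)/ODcontrol × 100%. IC50 is the mean of at least three independent tests.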

BT-474 = test: Antiproliferative activity against human BT-474 cells assessed as reduction in cell viability after 72 hrs by sulforhodamine B assay; assay type: functional, cell-based; conditions: BT-474, 72 h; in short: as §1
MCF7 = test: Antiproliferative activity against human MCF7 cells assessed as reduction in cell viability after 72 hrs by sulforhodamine B assay; assay type: functional, cell-based; conditions: MCF7, 72 h; in short: as §1
T47D = test: Antiproliferative activity against human T47D cells assessed as reduction in cell viability after 72 hrs by sulforhodamine B assay; assay type: functional, cell-based; in short: as §1
SK-OV-3 [1] = test: Antiproliferative activity against human SK-OV-3 cells assessed as reduction in cell viability after 72 hrs by sulforhodamine B assay; assay type: functional, cell-based; conditions: SK-OV-3, 72 h; in short: as §1
MDA-MB-231 = test: Antiproliferative activity against human MDA-MB-231 cells assessed as reduction in cell viability after 72 hrs by sulforhodamine B assay; assay type: functional, cell-based; conditions: MDA-MB-231, 72 h; in short: as §1
SK-BR-3 = test: Antiproliferative activity against human SK-BR-3 cells assessed as reduction in cell viability after 72 hrs by sulforhodamine B assay; assay type: functional, cell-based; conditions: SK-BR-3, 72 h; in short: as §1
SK-OV-3 [2] = test: Antitumor activity against human SK-OV-3 cells xenografted in BALB/cA nude mouse assessed as tumor growth at 20 mg/kg, po administered once a day for 21 days and measured twice per week; assay type: functional; conditions: dose 20 mg/kg/day; time 21 day
In short: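 Female BALB/cA nude mice, 4–5 weeks old. SKOV-3 xenografts passaged once in vivo, then 1.5 mm³ fragments implanted s.c. in the right flank by trocar. At about 100 mm³ mice were randomized to vehicle or drug given orally once daily. Tumor size and body weight measured twice weekly; V = length × width²/2.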

[3] = Metabolic stability in cynomolgus monkey hepatocytes assessed as half life; assay type: ADME, cell-based, Macaca fascicularis, Hepatocyte
[4] = Metabolic stability in rat hepatocytes assessed as half life; assay type: ADME, cell-based, Hepatocyte
[5] = Cmax in rat at 10 mg/kg, po; assay type: ADME, organism-based; set-up: route oral, dose 10 mg/kg; conditions: in vivo
In short: (§2)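 Male rats given 10 mg/kg p.o.; Cmax and terminal half-life taken from the plasma concentration–time profile.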

[6] = Tmax in rat at 10 mg/kg, po; assay type: ADME, organism-based; conditions: in vivo
In short: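 Male rats were dosed orally at 10 mg/kg, with a parallel i.v. arm at 5 mg/kg. Plasma PK parameters were derived, including Cmax, Tmax, T1/2 and AUC0-∞, with oral bioavailability (F) reported against the i.v. arm.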

[7] = Half life in rat at 10 mg/kg, po; assay type: ADME, organism-based; conditions: in vivo; in short: as §2
[8] = target: Phosphatidylinositol 4,5-bisphosphate 3-kinase catalytic subunit alpha isoform (Homo sapiens, UniProt P42336); test: Inhibition of PI3Kalpha (unknown origin) transfected in human Rh30 cells assessed as reduction in AKT phosphorylation at Thr308 residue at 14 nM by western blot analysis; assay type: cell-based
Sequence of Phosphatidylinositol 4,5-bisphosphate 3-kinase catalytic subunit alpha isoform (P42336 whole entry, canonical isoform): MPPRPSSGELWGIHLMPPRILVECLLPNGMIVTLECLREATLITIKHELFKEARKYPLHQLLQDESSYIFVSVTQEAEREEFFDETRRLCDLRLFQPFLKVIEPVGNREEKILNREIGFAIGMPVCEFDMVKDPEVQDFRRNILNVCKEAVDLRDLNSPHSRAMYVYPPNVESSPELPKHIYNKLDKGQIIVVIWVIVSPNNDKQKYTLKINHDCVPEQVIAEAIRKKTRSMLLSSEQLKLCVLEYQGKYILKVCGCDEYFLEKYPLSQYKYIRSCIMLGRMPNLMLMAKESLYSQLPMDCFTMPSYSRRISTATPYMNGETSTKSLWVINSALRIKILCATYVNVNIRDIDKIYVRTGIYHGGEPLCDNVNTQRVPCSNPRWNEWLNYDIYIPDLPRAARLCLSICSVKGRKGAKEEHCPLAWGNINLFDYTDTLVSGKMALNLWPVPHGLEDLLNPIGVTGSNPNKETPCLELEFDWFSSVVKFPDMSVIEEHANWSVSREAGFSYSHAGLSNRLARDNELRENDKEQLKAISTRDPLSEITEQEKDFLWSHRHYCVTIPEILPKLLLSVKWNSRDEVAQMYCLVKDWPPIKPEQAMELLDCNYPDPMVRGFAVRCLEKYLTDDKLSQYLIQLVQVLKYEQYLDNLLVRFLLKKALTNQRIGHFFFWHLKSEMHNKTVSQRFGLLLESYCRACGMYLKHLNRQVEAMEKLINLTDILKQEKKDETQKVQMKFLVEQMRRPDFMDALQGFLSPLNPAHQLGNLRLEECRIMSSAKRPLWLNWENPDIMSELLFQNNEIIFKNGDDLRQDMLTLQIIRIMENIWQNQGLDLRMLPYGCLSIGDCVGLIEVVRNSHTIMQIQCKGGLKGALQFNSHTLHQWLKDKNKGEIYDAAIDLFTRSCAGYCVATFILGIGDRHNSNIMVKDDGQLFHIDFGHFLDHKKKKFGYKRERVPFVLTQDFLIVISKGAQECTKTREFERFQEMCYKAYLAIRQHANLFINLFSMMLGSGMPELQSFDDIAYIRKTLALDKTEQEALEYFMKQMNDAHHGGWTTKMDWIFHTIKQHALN
In short: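 Rh30 cells ectopically expressing membrane-anchored, N-terminally myristoylated, constitutively active p110α, β, γ or δ. Akt phosphorylation assessed by Western blot; lysates made in RIPA buffer, equal protein heated at 95 °C for 10 min in SDS loading buffer.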

Mus musculus = test: In vivo inhibition of PI3Kalpha in BALB/cA nude mouse xenografted with human SK-OV-3 cells assessed as reduction in AKT phosphorylation at Ser473 residue in tumor at 5 mg/kg, po measured after 4 to 8 hrs by Western blot analysis; assay type: functional, organism-based; conditions: time 4-8 hrs
In short: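 Nude mice carrying SKOV-3 xenografts of 200 mm³ got a single oral 5 mg/kg dose. Tumors were collected at 0, 2, 4 or 8 h, homogenized, and pAkt S473 probed by Western blot.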

[9] = target: PI3-kinase p110-delta/p85-alpha (Homo sapiens, UniProt O00329); test: Inhibition of human PI3K p110delta/p85alpha using PIP2 as substrate in presence of ATP measured after 30 mins by HTRF assay
Sequence of PI3-kinase p110-delta/p85-alpha (P27986 whole entry): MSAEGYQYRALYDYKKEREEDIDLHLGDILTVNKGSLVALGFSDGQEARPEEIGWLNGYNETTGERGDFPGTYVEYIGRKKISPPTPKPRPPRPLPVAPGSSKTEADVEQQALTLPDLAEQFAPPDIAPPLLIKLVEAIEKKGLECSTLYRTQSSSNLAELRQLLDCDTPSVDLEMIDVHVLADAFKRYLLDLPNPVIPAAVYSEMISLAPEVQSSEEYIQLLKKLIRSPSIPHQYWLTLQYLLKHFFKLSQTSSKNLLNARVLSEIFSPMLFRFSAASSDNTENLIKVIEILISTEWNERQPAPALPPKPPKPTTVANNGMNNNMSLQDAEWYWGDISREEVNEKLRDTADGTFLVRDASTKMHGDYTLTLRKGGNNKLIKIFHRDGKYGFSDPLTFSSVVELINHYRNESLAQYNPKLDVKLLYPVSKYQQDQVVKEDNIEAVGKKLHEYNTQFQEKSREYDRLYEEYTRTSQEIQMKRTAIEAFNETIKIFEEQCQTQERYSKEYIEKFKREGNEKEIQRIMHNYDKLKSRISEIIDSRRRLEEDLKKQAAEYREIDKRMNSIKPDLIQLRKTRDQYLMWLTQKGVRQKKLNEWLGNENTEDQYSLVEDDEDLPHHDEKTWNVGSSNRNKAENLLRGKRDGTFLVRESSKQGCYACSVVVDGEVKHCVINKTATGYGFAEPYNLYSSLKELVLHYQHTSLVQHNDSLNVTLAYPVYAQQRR
Sequence of PI3-kinase p110-delta/p85-alpha (O00329 whole entry): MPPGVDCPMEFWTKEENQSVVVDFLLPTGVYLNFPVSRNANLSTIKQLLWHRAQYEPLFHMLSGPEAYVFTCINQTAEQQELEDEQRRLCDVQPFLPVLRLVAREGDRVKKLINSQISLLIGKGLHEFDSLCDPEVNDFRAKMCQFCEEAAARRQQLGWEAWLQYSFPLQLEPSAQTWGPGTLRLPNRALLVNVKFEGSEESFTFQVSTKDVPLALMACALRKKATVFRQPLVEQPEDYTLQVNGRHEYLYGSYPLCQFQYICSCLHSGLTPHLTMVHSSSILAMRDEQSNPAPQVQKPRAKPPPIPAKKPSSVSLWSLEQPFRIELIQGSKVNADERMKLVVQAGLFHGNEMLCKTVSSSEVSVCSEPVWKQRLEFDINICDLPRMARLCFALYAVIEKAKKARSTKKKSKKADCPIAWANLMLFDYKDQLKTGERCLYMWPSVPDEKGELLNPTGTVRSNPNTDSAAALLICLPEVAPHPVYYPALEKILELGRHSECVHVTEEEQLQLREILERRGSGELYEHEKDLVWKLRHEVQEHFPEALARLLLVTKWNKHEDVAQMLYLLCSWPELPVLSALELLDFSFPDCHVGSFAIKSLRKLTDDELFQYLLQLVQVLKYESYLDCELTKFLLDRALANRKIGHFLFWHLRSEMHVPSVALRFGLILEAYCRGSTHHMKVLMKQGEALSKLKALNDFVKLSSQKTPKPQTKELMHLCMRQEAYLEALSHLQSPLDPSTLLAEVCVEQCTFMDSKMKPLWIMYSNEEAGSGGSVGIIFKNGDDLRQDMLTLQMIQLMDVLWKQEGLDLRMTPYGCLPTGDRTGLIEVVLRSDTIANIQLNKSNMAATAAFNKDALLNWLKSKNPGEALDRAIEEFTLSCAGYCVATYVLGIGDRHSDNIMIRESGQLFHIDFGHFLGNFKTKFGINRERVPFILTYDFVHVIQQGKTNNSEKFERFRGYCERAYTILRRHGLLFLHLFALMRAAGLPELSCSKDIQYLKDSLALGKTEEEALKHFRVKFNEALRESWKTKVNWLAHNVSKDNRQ

PI3K p110 beta/p85 alpha = PI3K p110 beta/p85 alpha (Homo sapiens, UniProt P42338); test: Inhibition of human PI3K p110beta/p85alpha using PIP2 as substrate incubated for 30 mins in presence of ATP measured after 30 mins by HTRF assay
Sequence of PI3K p110 beta/p85 alpha (P27986 whole entry): as the sequence (P27986 whole entry) above
Sequence of PI3K p110 beta/p85 alpha (P42338 whole entry): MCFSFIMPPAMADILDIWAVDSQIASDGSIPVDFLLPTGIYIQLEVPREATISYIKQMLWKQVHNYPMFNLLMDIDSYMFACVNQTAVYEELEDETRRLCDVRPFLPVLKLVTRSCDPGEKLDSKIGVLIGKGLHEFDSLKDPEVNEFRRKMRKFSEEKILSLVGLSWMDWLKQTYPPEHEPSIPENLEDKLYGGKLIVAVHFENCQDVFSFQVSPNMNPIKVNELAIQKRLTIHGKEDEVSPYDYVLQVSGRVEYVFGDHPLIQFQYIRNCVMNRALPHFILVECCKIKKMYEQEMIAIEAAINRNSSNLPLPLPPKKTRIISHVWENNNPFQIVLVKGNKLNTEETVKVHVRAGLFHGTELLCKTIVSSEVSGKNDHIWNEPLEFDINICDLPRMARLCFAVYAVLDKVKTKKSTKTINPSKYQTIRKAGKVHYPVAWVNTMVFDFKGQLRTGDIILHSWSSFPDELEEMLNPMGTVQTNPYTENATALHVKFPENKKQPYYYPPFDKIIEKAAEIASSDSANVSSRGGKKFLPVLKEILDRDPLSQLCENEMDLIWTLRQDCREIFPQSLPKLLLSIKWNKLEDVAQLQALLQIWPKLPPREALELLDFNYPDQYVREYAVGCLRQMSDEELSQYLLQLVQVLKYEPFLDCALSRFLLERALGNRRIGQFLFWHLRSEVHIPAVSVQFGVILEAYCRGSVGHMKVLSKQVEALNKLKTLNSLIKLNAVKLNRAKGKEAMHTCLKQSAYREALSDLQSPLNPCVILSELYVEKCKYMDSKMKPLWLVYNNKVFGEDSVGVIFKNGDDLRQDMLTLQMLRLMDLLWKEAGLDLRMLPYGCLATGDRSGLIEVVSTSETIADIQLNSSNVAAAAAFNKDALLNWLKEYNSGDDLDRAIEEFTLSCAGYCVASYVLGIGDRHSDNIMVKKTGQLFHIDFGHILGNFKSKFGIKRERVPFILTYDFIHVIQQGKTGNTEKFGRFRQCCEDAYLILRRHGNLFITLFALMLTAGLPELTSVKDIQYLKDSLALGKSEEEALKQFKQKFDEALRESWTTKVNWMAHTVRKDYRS

## COC(=O)Nc1cc(C(F)(F)F)c(-c2nc(N3CCOCC3)c3cc(CN4CCN(S(C)(=O)=O)CC4)cn3n2)cn1 [RISOVALISIB]
SJRH30
  IC50: 1.03 µM
BT-474
  IC50: < 1 µM
MCF7
  IC50: < 1 µM
T47D
  IC50: < 1 µM
SK-OV-3 [1]
  IC50: < 1 µM
MDA-MB-231
  IC50: < 1 µM
SK-BR-3
  IC50: < 1 µM
SK-OV-3 [2]
  Activity: 37%
[3]
  half-life: 0.717 h
[4]
  half-life: 2.46 h
[5]
  Cmax: 832 ng/mL
[6]
  Tmax: 0.875 h
[7]
  half-life: 1.49 h
[8]
  inhibition: Active
Mus musculus
  inhibition: inactive
[9]
  IC50: 0.0787 µM
PI3K p110 beta/p85 alpha
  IC50: 0.598 µM
